Test results as given in ChEMBL document CHEMBL4261538, “Synthesis and molecular docking studies of xanthone attached amino acids as potential antimicrobial and anti-inflammatory agents” (Medchemcomm, 2017).
In brackets after ≈: the same amount, converted by molar mass.

Key:
Staphylococcus aureus [1] = assay: Antibacterial activity against Staphylococcus aureus at 25 ug/ml incubated for 24 hrs by agar well diffusion method; format: functional; settings: read-out: DIZ
Summary of the method: (§1)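 Bacteria grown in nutrient broth at 37 °C for 24 h, then subcultured at room temperature. Compounds dissolved in DMSO at 5 mg mL⁻¹ and 5–20 µL added to 6 mm wells, giving 25, 50, 75, 100 µg per well. Gentamicin was the positive control and DMSO the negative control. Plates held at 37 °C for 24 h, then inhibition zone diameter (mm) measured. Values are means of three determinations.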

Staphylococcus aureus [2] = assay: Antibacterial activity against Staphylococcus aureus at 50 ug/ml incubated for 24 hrs by agar well diffusion method; format: functional; settings: read-out: DIZ; summary of the method: as §1
Staphylococcus aureus [3] = assay: Antibacterial activity against Staphylococcus aureus at 75 ug/ml incubated for 24 hrs by agar well diffusion method; format: functional; settings: read-out: DIZ; summary of the method: as §1
Staphylococcus aureus [4] = assay: Antibacterial activity against Staphylococcus aureus at 100 ug/ml incubated for 24 hrs by agar well diffusion method; format: functional; settings: read-out: DIZ; summary of the method: as §1
Bacillus subtilis [5] = assay: Antibacterial activity against Bacillus subtilis at 25 ug/ml incubated for 24 hrs by agar well diffusion method; format: functional; settings: read-out: DIZ; summary of the method: as §1
Bacillus subtilis [6] = assay: Antibacterial activity against Bacillus subtilis at 50 ug/ml incubated for 24 hrs by agar well diffusion method; format: functional; settings: read-out: DIZ; summary of the method: as §1
Bacillus subtilis [7] = assay: Antibacterial activity against Bacillus subtilis at 75 ug/ml incubated for 24 hrs by agar well diffusion method; format: functional; settings: read-out: DIZ; summary of the method: as §1
Bacillus subtilis [8] = assay: Antibacterial activity against Bacillus subtilis at 100 ug/ml incubated for 24 hrs by agar well diffusion method; format: functional; settings: read-out: DIZ; summary of the method: as §1
Escherichia coli [9] = assay: Antibacterial activity against Escherichia coli at 25 ug/ml incubated for 24 hrs by agar well diffusion method; format: functional; settings: read-out: DIZ; summary of the method: as §1
Escherichia coli [10] = assay: Antibacterial activity against Escherichia coli at 50 ug/ml incubated for 24 hrs by agar well diffusion method; format: functional; settings: read-out: DIZ; summary of the method: as §1
Escherichia coli [11] = assay: Antibacterial activity against Escherichia coli at 75 ug/ml incubated for 24 hrs by agar well diffusion method; format: functional; settings: read-out: DIZ; summary of the method: as §1
Escherichia coli [12] = assay: Antibacterial activity against Escherichia coli at 100 ug/ml incubated for 24 hrs by agar well diffusion method; format: functional; settings: read-out: DIZ; summary of the method: as §1
Klebsiella pneumoniae [13] = assay: Antibacterial activity against Klebsiella pneumoniae at 25 ug/ml incubated for 24 hrs by agar well diffusion method; format: functional; settings: read-out: DIZ; summary of the method: as §1
Klebsiella pneumoniae [14] = assay: Antibacterial activity against Klebsiella pneumoniae at 50 ug/ml incubated for 24 hrs by agar well diffusion method; format: functional; settings: read-out: DIZ; summary of the method: as §1
Klebsiella pneumoniae [15] = assay: Antibacterial activity against Klebsiella pneumoniae at 75 ug/ml incubated for 24 hrs by agar well diffusion method; format: functional; settings: read-out: DIZ; summary of the method: as §1
Klebsiella pneumoniae [16] = assay: Antibacterial activity against Klebsiella pneumoniae at 100 ug/ml incubated for 24 hrs by agar well diffusion method; format: functional; settings: read-out: DIZ; summary of the method: as §1
Aspergillus niger [17] = assay: Antifungal activity against Aspergillus niger at 25 ug/ml incubated for 48 hrs by agar well diffusion method; format: functional; settings: read-out: DIZ
Summary of the method: (§2)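 Compounds dissolved in DMSO at 5 mg mL⁻¹ and 5–20 µL added to 6 mm wells, giving 25, 50, 75, 100 µg per well. Bavistin was the positive control and DMSO the negative control. Plates incubated at 28 °C for 48 h, then inhibition zone diameter (mm) measured. Values are means of three determinations.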

Aspergillus niger [18] = assay: Antifungal activity against Aspergillus niger at 50 ug/ml incubated for 48 hrs by agar well diffusion method; format: functional; settings: read-out: DIZ; summary of the method: as §2
Aspergillus niger [19] = assay: Antifungal activity against Aspergillus niger at 75 ug/ml incubated for 48 hrs by agar well diffusion method; format: functional; settings: read-out: DIZ; summary of the method: as §2
Aspergillus niger [20] = assay: Antifungal activity against Aspergillus niger at 100 ug/ml incubated for 48 hrs by agar well diffusion method; format: functional; settings: read-out: DIZ; summary of the method: as §2
Candida albicans [21] = assay: Antifungal activity against Candida albicans at 25 ug/ml incubated for 48 hrs by agar well diffusion method; format: functional; settings: read-out: DIZ; summary of the method: as §2
Candida albicans [22] = assay: Antifungal activity against Candida albicans at 50 ug/ml incubated for 48 hrs by agar well diffusion method; format: functional; settings: read-out: DIZ; summary of the method: as §2
Candida albicans [23] = assay: Antifungal activity against Candida albicans at 75 ug/ml incubated for 48 hrs by agar well diffusion method; format: functional; settings: read-out: DIZ; summary of the method: as §2
Candida albicans [24] = assay: Antifungal activity against Candida albicans at 100 ug/ml incubated for 48 hrs by agar well diffusion method; format: functional; settings: read-out: DIZ; summary of the method: as §2
Fusarium oxysporum [25] = assay: Antifungal activity against Fusarium oxysporum at 25 ug/ml incubated for 48 hrs by agar well diffusion method; format: functional; settings: read-out: DIZ; summary of the method: as §2
Fusarium oxysporum [26] = assay: Antifungal activity against Fusarium oxysporum at 50 ug/ml incubated for 48 hrs by agar well diffusion method; format: functional; settings: read-out: DIZ; summary of the method: as §2
Fusarium oxysporum [27] = assay: Antifungal activity against Fusarium oxysporum at 75 ug/ml incubated for 48 hrs by agar well diffusion method; format: functional; settings: read-out: DIZ; summary of the method: as §2
Fusarium oxysporum [28] = assay: Antifungal activity against Fusarium oxysporum at 100 ug/ml incubated for 48 hrs by agar well diffusion method; format: functional; settings: read-out: DIZ; summary of the method: as §2
Staphylococcus aureus [29] = assay: Antibacterial activity against Staphylococcus aureus incubated for 24 hrs by microdilution method; format: functional
Bacillus subtilis [30] = assay: Antibacterial activity against Bacillus subtilis incubated for 24 hrs by microdilution method; format: functional
Escherichia coli [31] = assay: Antibacterial activity against Escherichia coli incubated for 24 hrs by microdilution method; format: functional
Klebsiella pneumoniae [32] = assay: Antibacterial activity against Klebsiella pneumoniae incubated for 24 hrs by microdilution method; format: functional
Aspergillus niger [33] = assay: Antifungal activity against Aspergillus niger incubated for 48 to 72 hrs by microdilution method; format: functional
Summary of the method: (§3)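 Sabouraud agar plates inoculated with fungal suspension at 10⁵ CFU mL⁻¹ plus serially diluted compounds and bavistin reference, both in DMSO. Incubated at 25 °C for 48–72 h. MIC is the lowest concentration completely inhibiting growth. Values are means of three determinations.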

Candida albicans [34] = assay: Antifungal activity against Candida albicans incubated for 48 to 72 hrs by microdilution method; format: functional; summary of the method: as §3
Fusarium oxysporum [35] = assay: Antifungal activity against Fusarium oxysporum incubated for 48 to 72 hrs by microdilution method; format: functional; summary of the method: as §3
Erythrocyte = assay: Anti-inflammatory activity in human RBC assessed as inhibition of hypotonic solution-induced hemolysis after 10 mins by spectrophotometric method; format: functional, cell-based
Summary of the method: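 Human blood (heparinized) washed with 0.9% saline, packed cells made into a 40% v/v stock in isotonic phosphate buffer (154 mM NaCl, 10 mM sodium phosphate, pH 7.4). Stock RBC mixed with hypotonic buffer (50 mM NaCl, 10 mM phosphate, pH 7.4) plus sample at 20–100 µg mL⁻¹.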

SMILES | zone of inhibition at 25 µg/mL (Staphylococcus aureus [1]) [mm] | zone of inhibition at 50 µg/mL (Staphylococcus aureus [2]) [mm] | zone of inhibition at 75 µg/mL (Staphylococcus aureus [3]) [mm] | zone of inhibition at 100 µg/mL (Staphylococcus aureus [4]) [mm] | zone of inhibition at 25 µg/mL (Bacillus subtilis [5]) [mm] | zone of inhibition at 50 µg/mL (Bacillus subtilis [6]) [mm] | zone of inhibition at 75 µg/mL (Bacillus subtilis [7]) [mm] | zone of inhibition at 100 µg/mL (Bacillus subtilis [8]) [mm] | zone of inhibition at 25 µg/mL (Escherichia coli [9]) [mm] | zone of inhibition at 50 µg/mL (Escherichia coli [10]) [mm] | zone of inhibition at 75 µg/mL (Escherichia coli [11]) [mm] | zone of inhibition at 100 µg/mL (Escherichia coli [12]) [mm] | zone of inhibition at 25 µg/mL (Klebsiella pneumoniae [13]) [mm] | zone of inhibition at 50 µg/mL (Klebsiella pneumoniae [14]) [mm] | zone of inhibition at 75 µg/mL (Klebsiella pneumoniae [15]) [mm] | zone of inhibition at 100 µg/mL (Klebsiella pneumoniae [16]) [mm] | zone of inhibition at 25 µg/mL (Aspergillus niger [17]) [mm] | zone of inhibition at 50 µg/mL (Aspergillus niger [18]) [mm] | zone of inhibition at 75 µg/mL (Aspergillus niger [19]) [mm] | zone of inhibition at 100 µg/mL (Aspergillus niger [20]) [mm] | also measured
Cl.N[C@@H](Cc1ccccc1)C(=O)Oc1ccc2c(=O)c3ccccc3oc2c1 | 22 | 27 | 34 | 38 | 22 | 27 | 34 | 38 | 20 | 27 | 34 | 37 | 23 | 29 | 34 | 40 | 20 | 30 | 36 | 41 | zone of inhibition at 25 µg/mL (Candida albicans [21]): 24 mm; zone of inhibition at 50 µg/mL (Candida albicans [22]): 28 mm; zone of inhibition at 75 µg/mL (Candida albicans [23]): 34 mm; zone of inhibition at 100 µg/mL (Candida albicans [24]): 40 mm; zone of inhibition at 25 µg/mL (Fusarium oxysporum [25]): 20 mm; zone of inhibition at 50 µg/mL (Fusarium oxysporum [26]): 25 mm; zone of inhibition at 75 µg/mL (Fusarium oxysporum [27]): 30 mm; zone of inhibition at 100 µg/mL (Fusarium oxysporum [28]): 36 mm; MIC (Staphylococcus aureus [29]): 22 µg/mL; MIC (Bacillus subtilis [30]): 22 µg/mL; MIC (Escherichia coli [31]): 22 µg/mL; MIC (Klebsiella pneumoniae [32]): 24 µg/mL; MIC (Aspergillus niger [33]): 26 µg/mL; MIC (Candida albicans [34]): 28 µg/mL; MIC (Fusarium oxysporum [35]): 26 µg/mL; IC50 (Erythrocyte): 38 µg/mL
Cl.NCC(=O)Oc1ccc2c(=O)c3ccccc3oc2c1 | 10 | 15 | 19 | 23 | 10 | 15 | 21 | 26 | 12 | 17 | 21 | 24 | 17 | 22 | 27 | 30 | 7 | 10 | 14 | 17 | zone of inhibition at 25 µg/mL (Candida albicans [21]): 9 mm; zone of inhibition at 50 µg/mL (Candida albicans [22]): 11 mm; zone of inhibition at 75 µg/mL (Candida albicans [23]): 16 mm; zone of inhibition at 100 µg/mL (Candida albicans [24]): 20 mm; zone of inhibition at 25 µg/mL (Fusarium oxysporum [25]): 7 mm; zone of inhibition at 50 µg/mL (Fusarium oxysporum [26]): 10 mm; zone of inhibition at 75 µg/mL (Fusarium oxysporum [27]): 14 mm; zone of inhibition at 100 µg/mL (Fusarium oxysporum [28]): 17 mm; IC50 (Erythrocyte): 70 µg/mL
Cl.N[C@@H](CS)C(=O)Oc1ccc2c(=O)c3ccccc3oc2c1 | 20 | 29 | 35 | 39 | 19 | 26 | 31 | 34 | 19 | 28 | 34 | 39 | 15 | 23 | 30 | 37 | 19 | 27 | 32 | 37 | zone of inhibition at 25 µg/mL (Candida albicans [21]): 17 mm; zone of inhibition at 50 µg/mL (Candida albicans [22]): 26 mm; zone of inhibition at 75 µg/mL (Candida albicans [23]): 35 mm; zone of inhibition at 100 µg/mL (Candida albicans [24]): 40 mm; zone of inhibition at 25 µg/mL (Fusarium oxysporum [25]): 20 mm; zone of inhibition at 50 µg/mL (Fusarium oxysporum [26]): 28 mm; zone of inhibition at 75 µg/mL (Fusarium oxysporum [27]): 33 mm; zone of inhibition at 100 µg/mL (Fusarium oxysporum [28]): 39 mm; IC50 (Erythrocyte): 30 µg/mL
CSCC[C@H](NC(=O)OC(C)(C)C)C(=O)Oc1ccc2c(=O)c3ccccc3oc2c1 | 15 | 17 | 22 | 27 | 13 | 18 | 24 | 29 | 16 | 19 | 25 | 30 | 16 | 22 | 26 | 31 | 12 | 15 | 18 | 22 | zone of inhibition at 25 µg/mL (Candida albicans [21]): 11 mm; zone of inhibition at 50 µg/mL (Candida albicans [22]): 16 mm; zone of inhibition at 75 µg/mL (Candida albicans [23]): 19 mm; zone of inhibition at 100 µg/mL (Candida albicans [24]): 21 mm; zone of inhibition at 25 µg/mL (Fusarium oxysporum [25]): 8 mm; zone of inhibition at 50 µg/mL (Fusarium oxysporum [26]): 14 mm; zone of inhibition at 75 µg/mL (Fusarium oxysporum [27]): 17 mm; zone of inhibition at 100 µg/mL (Fusarium oxysporum [28]): 23 mm; IC50 (Erythrocyte): 36 µg/mL (≈ 81.2 µM)
